# STAT1 blocker: inhibitors of IFN-gamma induced STAT1 signaling; NIH 3T3 STAT1-luciferase reporter, luminescence; inhibition, % at 5.5 µM; actives 0.35% (n = 200,000);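 active = inhibition above a set limit, the mean inhibition across all tested compounds plus 3 SD, cut at about 34% in these data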;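 also: 0% = IFN-gamma with DMSO and 100% = IFN-gamma with 300 µM nifuroxazide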
# NF-kB expr up: NF-kB expression increase, human neuronal cells; NF-kB reporter expression; active compounds read high; AID 1239; actives 1.6% (n = 190,000); fold change at 12.5 µM; in the data active = fold change above about 3.3
# STAT1 activator: STAT1 signaling activation | AID 932 | NIH 3T3 STAT1-luciferase reporter, IFN-gamma, luminescence; 100% = IFN-gamma alone, no compound | actives 2.6% (n = 200,000) | activation (% of control), % at 5.5 µM;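 active = activation above the screen-wide mean activation plus 3 SD, cut at about 130% in these data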;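 also: raw ratio to IFN-gamma control signal so 100% means no change and 0% no light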
# STAT3 act: activators of IL-6 induced STAT3 signaling; activation (% of control), % at 5.6 µM; actives 0.91% (n = 190,000); U3A cells, IL-6 STAT3-luciferase reporter, luminescence; 100% = signal with IL-6 EC80 alone;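 active = activation above the screen-wide mean of compound activation plus 3 SD, cut at about 130% in these data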;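 also: 0% = background luminescence of wells with medium and substrate only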
#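 system = STAT3-luciferase reporter U3A cells | reagent = IL-6 stimulus at 33 ng/mL final | timing = 1 h compound pre-exposure, 6 h IL-6 stimulation, 37 °C | measured by = luminescence | evaluation = % activation versus median of IL-6-stimulated wells | control set = IL-6-only wells as 100% reference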
# STAT3 inh: reduces IL-6 driven STAT3 reporter signal. U3A cells, IL-6 STAT3-luciferase reporter, luminescence; host cell line lacks STAT1. inhibition, % at 5.5 µM. actives 0.89% (n = 190,000). AID 862;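 active = inhibition above the mean inhibition across all screened compounds plus 3 SD, cut at about 44% in these data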;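 also: 0% = DMSO only wells and 100% = 100 µM nifuroxazide control wells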
# APP 5'UTR act: activates APP 5'UTR luciferase reporter. SH-SY5Y APP 5'UTR luciferase reporter, luminescence; zero percent = DMSO vehicle wells. activation, % at 2 µM. actives 1% (n = 190,000). AID 1276;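 active = activation above a set limit, based on mean plus 3 SD of controls, cut at about 140% in these data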
# STAT1 act conf: confirmation of STAT1 signaling activators; shares compounds with STAT1 activator; NIH 3T3 STAT1-luciferase reporter, IFN-gamma potentiation, luminescence; 100% = IFN-gamma EC80 alone, no compound; activation (% of control), % at 5.7 µM; actives 97% (n = 1,200);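 active = activation above a set limit carried over from the earlier primary STAT1 screen, cut at about 140% in these data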;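 also: simple ratio to median IFN-gamma plus DMSO wells so 0% means no light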
# NFkB act STAT1ct: activates NF-kappaB, counter-screen to STAT1 activators. shares compounds with STAT1 activator. HEK293T NF-kB luciferase reporter, TNF-alpha stimulated, luminescence; 100% = TNF-alpha with vehicle only. activation (% of control), % at 5.7 µM. actives 43% (n = 1,200). AID 1306;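 active = activation above the mean of solvent-only control wells plus 3 SD, set per campaign, cut at about 130% in these data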;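 also: TNF-alpha given at a submaximal dose yielding about 80% of full reporter signal; values are well signal over median control so 100% means no change and 0% no light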
# STAT3 act STAT1c: human STAT3 activation in STAT1 activator counter-screen. shares compounds with STAT1 activator. U3A cells STAT3-luciferase reporter, IL-6, luminescence; cells lack STAT1; 100 = IL-6 alone, no compound effect. activation (% of control), % at 5.7 µM. actives 46% (n = 1,200). AID 1316;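 active = activation above the solvent-only control well mean plus 3 SD, set per plate batch, cut at about 110% in these data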;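 also: 0% = no luminescence and 100% = median IL-6 plus DMSO wells; higher means more STAT3 reporter activation so hits are non-selective activators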
# * marks the source's active call; other numbers are inactive results; nt = no result shown. Hits are enriched below; roughly 4.9% of the tested compounds scored in any of these assays.
SMILES,STAT1 blocker,NF-kB expr up,STAT1 activator,STAT3 act,STAT3 inh,APP 5'UTR act,STAT1 act conf,NFkB act STAT1ct,STAT3 act STAT1c
COC(=O)c1cc2nc(-c3ccc(C)cc3)cc(C(F)(F)F)n2n1,-1,1,101,92,15,14,nt,nt,nt
NC(=O)c1c(NC(=O)c2ccncc2)sc2c1CCCC2,-18,1,115,80,32,55,nt,nt,nt
O=[N+]([O-])c1ccc2cn(-c3ccccc3)nc2c1,-52,1.3,152*,102,-6,141*,196*,135*,99
O=C(O)Cn1c(O)c(C=Nc2ccccc2)sc1=S,-2,1.1,102,96,10,16,nt,nt,nt
CCSc1nnc2nc3[nH]c4c(C)cccc4c3nn12,-57,2,151*,120,-9,84,149*,119,123*
CCc1ccc2nc(NC(=O)CCCc3cccs3)sc2c1,-20,1.9,118,111,-15,nt,nt,nt,nt
Cc1ccc(-n2nnc(-c3ccnc4ccccc34)n2)cc1,-58,4.2*,156*,nt,nt,111,183*,136*,104
COc1ccc(N/C=C\C(=O)c2ccc3c(c2)OCO3)cc1OC,-63,3.1,156*,105,-5,6,171*,132,104
O=C(N/N=C/c1ccc(Cl)cc1Cl)c1cccc(F)c1,-67,1.6,160*,88,25,127,212*,142*,107
CC(C)CCNC(=O)NC(=O)CSc1nnc(-c2ccccc2Br)o1,0,1.2,100,103,-3,16,nt,nt,nt
O=C(CN(Cc1ccco1)C(=O)Cn1nnc(-c2cccs2)n1)NCC1CCCO1 (stereo not drawn),1,1,97,96,7,5,nt,nt,nt
CC(C)CNC(=O)c1ccccc1NC(=O)/C=C/c1cccc([N+](=O)[O-])c1,-3,1.1,103,99,-1,18,nt,nt,nt
Cc1ccc(S(=O)(=O)NCC(=O)N/N=C/c2ccccc2O)cc1,-5,1,103,98,4,-12,nt,nt,nt
NS(=O)(=O)c1ccc(NC(=S)Nc2nn(Cc3ccc(Cl)cc3Cl)cc2Cl)cc1,1,0.99,99,88,17,9,nt,nt,nt
c1ccc(-c2cn3nc(-c4ccccc4)cnc3n2)cc1,-60,4.1*,155*,91,9,172*,212*,124,105
Clc1ccc(-n2ncc3c(N4CCCC4)ncnc32)cc1,-95,0.74,184*,89,12,161*,207*,84,87
CCCCC(CC)CNC(=O)c1ncn[nH]1 (stereo not drawn),-3,1.2,101,104,-3,-14,nt,nt,nt
CC(C)(C)/C(O)=C/c1nc2ccccc2[nH]c1=O,3,1.5,97,101,2,13,nt,nt,nt
Cc1ccc(C(=O)NCC(=O)OCC(=O)Nc2ccccc2C#N)s1,0,1.1,99,97,10,-11,nt,nt,nt
O=C(O)CSc1nnnn1-c1ccc2c(c1)OCCO2,-5,0.92,105,96,2,8,nt,nt,nt
CCn1c(C)nc2cc(C(=O)OC(C(F)(F)C(F)F)C(F)(F)C(F)F)ccc21,-90,0.9,182*,108,-3,-2,182*,120,115*
COc1ccccc1C/C(N)=N/OC(=O)c1ccc2c(c1)OCO2,-7,1.4,106,98,6,13,nt,nt,nt
Cc1nc2ccccn2c1-c1csc(Nc2cccc(O)c2)n1,13,1.3,87,77,31,-89,nt,nt,nt
COc1ccc(/C(C)=N/Nc2ccc(C(=O)O)cc2)cc1OC,-63,6*,157*,125,-25,158*,190*,120,119*
Oc1[nH]c2ccccc2c1C=Nc1ccc2c(c1)OCCO2,-85,4.4*,187*,70,37,183*,346*,137*,106
SMILES,STAT1 blocker,NF-kB expr up,STAT1 activator,STAT3 act,STAT3 inh,APP 5'UTR act,STAT1 act conf,NFkB act STAT1ct,STAT3 act STAT1c
Cc1ccc(C(=O)C(C)OC(=O)c2ccccc2[N+](=O)[O-])cc1 (stereo not drawn),-91,9.6*,181*,109,-14,173*,213*,133,127*
O=C(c1ccccc1)N1CN2CN(C(=O)c3ccccc3)CC([N+](=O)[O-])(C2)C1,-2,1,102,98,4,21,nt,nt,nt
Cc1ccsc1C(=O)NNC(=O)C1C2C=CC(C2)C1C(=O)O (stereo not drawn),-96,1.4,184*,103,-1,154*,131*,125,106
NS(=O)(=O)c1ccc(N/C=C\C(=O)c2ccc(F)cc2)cc1,-61,3.2,156*,99,7,126,188*,128,115*
COc1ccc(NC(=O)/C(Cl)=C(/Cl)S(=O)Cc2ccccc2Cl)cn1 (stereo not drawn),-268,0.31,346*,87,18,-94,292*,65,133*
O=C(Nc1ccc2c(c1)CCC2)Nc1ccc2c(c1)OCO2,-66,2.2,160*,108,-7,81,167*,121,111*
Nc1c(C(=O)C2CC2)sc2nc3c(cc12)CCC3,-69,5.4*,162*,96,12,120,189*,135*,108
CC(=O)Nc1ccc(-c2csc(Nc3ncccn3)n2)cc1,-61,1.4,155*,99,7,141*,168*,129,111*
Cc1ccn2c(-c3csc(NCc4ccco4)n3)c(C)nc2c1,6,1.2,96,80,29,14,nt,nt,nt
O=C(NCCC1=CCCCC1)c1ccc([N+](=O)[O-])cc1,-57,4.8*,151*,91,13,160*,189*,118,160*
CCO/C(C)=C1\C(=O)Nc2ccccc21,20,1,81,101,3,-12,nt,nt,nt
O=C(c1cc(-c2ccc(Cl)c(Cl)c2)on1)N1CCCCC1,-65,3.2,159*,98,7,37,188*,137*,114*
COc1ccc(Cn2c(C3CC3)nc3ccc(NC(=O)C4CC4)cc3c2=O)cc1,-119,8.4*,209*,110,-5,173*,294*,144*,124*

# Source: PubChem
